Experimental data published in ChEMBL document CHEMBL3046087, “Aminomethylphosphonic acid accumulation in plant species treated with glyphosate” (J Agric Food Chem, 2008).

Tests used:
Lolium multiflorum [1] = assay: Induction of shikimate accumulation in Lolium multiflorum (Italian ryegrass) at growth inhibition I50 level rate measured 7 days post treatment (reference value: 904 ug/g tissue); format: functional
Outline: (§1)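 Plants were sprayed in the greenhouse at each species' I50 rate, with Tween 20 controls. Shoots were harvested at 7 DAT and rinsed free of surface glyphosate. Shikimic acid was measured by HPLC on a C18 column after 0.45 µm filtration, with 100 µL injected, isocratic 98% H2O (pH 3.0)/2% MeOH, at 1 mL flow.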

Zea mays [2] = assay: Induction of shikimate accumulation in non glyphosate-resistant Zea mays (maize) at growth inhibition I50 level rate measured 7 days post treatment (reference value: 161 ug/g tissue); format: functional
Zea mays [3] = assay: Induction of shikimate accumulation in glyphosate-resistant Zea mays (maize) at growth inhibition I50 level rate measured 7 days post treatment (reference value: 241 ug/g tissue); format: functional; outline: as §1
Abutilon theophrasti [4] = assay: Induction of shikimate accumulation in Abutilon theophrasti (velvetleaf) at growth inhibition I50 level rate measured 7 days post treatment (reference value: 2 ug/g tissue); format: functional; outline: as §1
Erigeron canadensis [5] = assay: Induction of shikimate accumulation in Conyza canadensis (horseweed) at growth inhibition I50 level rate measured 7 days post treatment (reference value: 251 ug/g tissue); format: functional; outline: as §1
[6] = test system: Pueraria montana var. lobata; assay: Induction of shikimate accumulation in Pueraria montana var. lobata ( kudzu) at growth inhibition I50 level rate measured 7 days post treatment (reference value: 188 ug/g tissue); format: functional; outline: as §1
Desmanthus illinoensis [7] = assay: Induction of shikimate accumulation in Desmanthus illinoensis (Illinois bundleflower) at growth inhibition I50 level rate measured 7 days post treatment (reference value: 21 ug/g tissue); format: functional
Senna occidentalis [8] = assay: Induction of shikimate accumulation in Senna occidentalis (coffee senna) at growth inhibition I50 level rate measured 7 days post treatment (reference value: 277 ug/g tissue); format: functional; outline: as §1
Sesbania herbacea [9] = assay: Induction of shikimate accumulation in Sesbania herbacea at growth inhibition I50 level rate measured 7 days post treatment (reference value: 266 ug/g tissue); format: functional; outline: as §1
Senna obtusifolia [10] = assay: Induction of shikimate accumulation in Senna obtusifolia (sicklepod) at growth inhibition I50 level rate measured 7 days post treatment (reference value: 348 ug/g tissue); format: functional; outline: as §1
Glycine max [11] = assay: Induction of shikimate accumulation in glyphosate-resistant Glycine max (soybean) at growth inhibition I50 level rate measured 7 days post treatment (reference value: 65 ug/g tissue); format: functional; outline: as §1
Glycine max [12] = assay: Induction of shikimate accumulation in non glyphosate-resistant Glycine max (soybean) at growth inhibition I50 level rate measured 7 days post treatment (reference value: 27 ug/g tissue); format: functional; outline: as §1
Vigna unguiculata [13] = assay: Induction of shikimate accumulation in Vigna unguiculata (cowpea) at growth inhibition I50 level rate measured 7 days post treatment (reference value: 64 ug/g tissue); format: functional; outline: as §1
Erigeron canadensis [14] = assay: Ratio of compound to AMPA level in Conyza canadensis (horseweed) at growth inhibition I50 level rate measured 7 days post treatment; format: organism-based; details: in vivo, 168 h
Outline: (§2)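 Greenhouse plants (28/22 °C, 13 h photoperiod) were sprayed at each species' I50 rate with Tween 20 controls. Shoots were clipped 7 DAT and washed free of surface herbicide. Pooled ground tissue (1 g) was extracted twice with water under sonication. Extracts were derivatized with heptafluorobutanol/trifluoroacetic anhydride (90 °C, 1 h). Glyphosate and AMPA were quantified by GC-MS against derivatized standard curves, in duplicate.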

[15] = test system: Pueraria montana var. lobata; assay: Ratio of compound to AMPA level in Pueraria montana var. lobata ( kudzu) at growth inhibition I50 level rate measured 7 days post treatment; format: organism-based; details: in vivo, 168 h; outline: as §2
Senna occidentalis [16] = assay: Ratio of compound to AMPA level in Senna occidentalis (coffee senna) at growth inhibition I50 level rate measured 7 days post treatment; format: organism-based; details: in vivo, 168 h; outline: as §2
Desmanthus illinoensis [17] = assay: Ratio of compound to AMPA level in Desmanthus illinoensis (Illinois bundleflower) at growth inhibition I50 level rate measured 7 days post treatment; format: organism-based; details: in vivo, 168 h; outline: as §2
Senna obtusifolia [18] = assay: Ratio of compound to AMPA level in Senna obtusifolia (sicklepod) at growth inhibition I50 level rate measured 7 days post treatment; format: organism-based; details: in vivo, 168 h; outline: as §2
Glycine max [19] = assay: Ratio of compound to AMPA level in non glyphosate-resistant Glycine max (soybean) at growth inhibition I50 level rate measured 7 days post treatment; format: organism-based; details: in vivo, 168 h; outline: as §2
Vigna unguiculata [20] = assay: Ratio of compound to AMPA level in Vigna unguiculata (cowpea) at growth inhibition I50 level rate measured 7 days post treatment; format: organism-based; details: in vivo, 168 h; outline: as §2
Glycine max [21] = assay: Ratio of compound to AMPA level in glyphosate-resistant Glycine max (soybean) at growth inhibition I50 level rate measured 7 days post treatment; format: organism-based; details: in vivo, 168 h; outline: as §2
Zea mays [22] = assay: Drug level in non glyphosate-resistant Zea mays (maize) assessed as AMPA level at growth inhibition I50 level rate measured 7 days post treatment; format: organism-based; details: in vivo, 168 h, BLD = below limit of detection
Outline: (§3)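 Greenhouse plants (28/22 °C, 13 h photoperiod) were sprayed with glyphosate at each species' I50 rate, with Tween 20-treated controls. Shoots were cut at 7 DAT and rinsed to remove surface herbicide. Pooled ground tissue (1 g) was water-extracted twice with sonication, acidified, and washed with methylene chloride. Extracts were derivatized with heptafluorobutanol/TFAA (90 °C, 1 h) and measured by GC-MS against derivatized standards, in duplicate.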

Lolium multiflorum [23] = assay: Drug level in Lolium multiflorum (Italian ryegrass) assessed as AMPA level at growth inhibition I50 level rate measured 7 days post treatment; format: organism-based; details: in vivo, 168 h, BLD = below limit of detection; outline: as §3
Erigeron canadensis [24] = assay: Drug level in Conyza canadensis (horseweed) assessed as AMPA level at growth inhibition I50 level rate measured 7 days post treatment; format: organism-based; details: in vivo, 168 h; outline: as §3
Zea mays [25] = assay: Drug level in glyphosate-resistant Zea mays (maize) assessed as AMPA level at growth inhibition I50 level rate measured 7 days post treatment; format: organism-based; details: in vivo, 168 h, BLD = below limit of detection; outline: as §3
Abutilon theophrasti [26] = assay: Drug level in Abutilon theophrasti (velvetleaf) assessed as AMPA level at growth inhibition I50 level rate measured 7 days post treatment; format: organism-based; details: in vivo, 168 h, BLD = below limit of detection; outline: as §3
[27] = test system: Pueraria montana var. lobata; assay: Drug level in Pueraria montana var. lobata ( kudzu) assessed as AMPA level at growth inhibition I50 level rate measured 7 days post treatment; format: organism-based; details: in vivo, 168 h; outline: as §3
Desmanthus illinoensis [28] = assay: Drug level in Desmanthus illinoensis (Illinois bundleflower) assessed as AMPA level at growth inhibition I50 level rate measured 7 days post treatment; format: organism-based; details: in vivo, 168 h; outline: as §3
Sesbania herbacea [29] = assay: Drug level in Sesbania herbacea assessed as AMPA level at growth inhibition I50 level rate measured 7 days post treatment; format: organism-based; details: in vivo, 168 h, BLD = below limit of detection; outline: as §3
Senna obtusifolia [30] = assay: Drug level in Senna obtusifolia (sicklepod) assessed as AMPA level at growth inhibition I50 level rate measured 7 days post treatment; format: organism-based; details: in vivo, 168 h; outline: as §3

For `O=C(O)CNCP(=O)(O)O` [GLYPHOSATE], the Activity (Lolium multiflorum [1]) was 6701 µg/g, the Activity (Zea mays [2]) was 149 µg/g and the Activity (Zea mays [3]) was 245 µg/g. For the same molecule, the Activity (Abutilon theophrasti [4]) was 159 µg/g, the Activity (Erigeron canadensis [5]) was 9101 µg/g and the Activity [6] was 8915 µg/g. For the same molecule, the Activity (Desmanthus illinoensis [7]) was 668 µg/g, the Activity (Senna occidentalis [8]) was 686 µg/g and the Activity (Sesbania herbacea [9]) was 6828 µg/g. It also gave an Activity (Senna obtusifolia [10]) of 1092 µg/g, an Activity (Glycine max [11]) of 53 µg/g and an Activity (Glycine max [12]) of 15251 µg/g. For the same molecule, the Activity (Vigna unguiculata [13]) was 16530 µg/g, the Ratio (Erigeron canadensis [14]) was 84 and the Ratio [15] was 19. It also gave a Ratio (Senna occidentalis [16]) of 21, a Ratio (Desmanthus illinoensis [17]) of 2 and a Ratio (Senna obtusifolia [18]) of 4. It also gave a Ratio (Glycine max [19]) of 38, a Ratio (Vigna unguiculata [20]) of 6 and a Ratio (Glycine max [21]) of 49. For the same molecule, the Drug uptake (Zea mays [22]) was “BLD”, the Drug uptake (Lolium multiflorum [23]) was “BLD” and the Drug uptake (Erigeron canadensis [24]) was 314 ng/g. For the same molecule, the Drug uptake (Zea mays [25]) was “BLD”, the Drug uptake (Abutilon theophrasti [26]) was “BLD” and the Drug uptake [27] was 297 ng/g. For the same molecule, the Drug uptake (Desmanthus illinoensis [28]) was 1513 ng/g, the Drug uptake (Sesbania herbacea [29]) was “BLD” and the Drug uptake (Senna obtusifolia [30]) was 1834 ng/g.
